Bioassay records from PubChem BioAssay.
The list is not random: actives were taken first. Their share in the collection is about 2.2%.
Wee1 stabilizer – human Wee1 degradation inhibition, primary screen | P30291 | HeLa Luc-Wee1K328M stability, luciferase luminescence; 100% = proteasome inhibitor MG132 effect | reporter increase, % at 5 µM | 220,000 compounds, 1.2% hits | AID 1321;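 active = activation above the mean of all tested compounds plus 3 SD, set per screening run, cut at about 8.8% in these data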;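 also: cells exposed to compound for 20 h before luminescence read; 0% = DMSO alone and 100% = MG132 at 30 µM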
Arbovirus inh – arbovirus infection inhibition; arbovirus infection cell-based antiviral screen; inhibition, % at 10 µM; 200,000 compounds, 0.37% hits; AID 1251; in the data active = inhibition above about 30%
RBBP9 inh – blocks human serine hydrolase RBBP9. AID 1515. O75884. recombinant RBBP9, FP-Rh probe fluorescence polarization. inhibition, % at 7.94 µM. 220,000 compounds, 0.2% hits;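 active = inhibition above the campaign mean of all tested compounds plus 3 SD, cut at about 14% in these data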;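 also: plate controls were DMSO wells with RBBP9 for no effect and wells lacking RBBP9 protein for full effect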
Target sequence (O75884 whole entry, looked up): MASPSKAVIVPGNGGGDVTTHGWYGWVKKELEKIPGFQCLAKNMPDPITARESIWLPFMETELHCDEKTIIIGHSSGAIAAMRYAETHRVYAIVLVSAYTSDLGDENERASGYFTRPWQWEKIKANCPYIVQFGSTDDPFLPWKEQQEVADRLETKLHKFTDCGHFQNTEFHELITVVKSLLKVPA
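Measured by: FP readout at 525/598 nm; material: recombinant human RBBP9; also added: Serine-hydrolase probe FP-Rh, 375 nM pre-mixing; medium: Tris buffer pH 8.0, NaCl, Pluronic; replication: one well per compound; doses: one concentration, 7.94 µM nominal, 0.794% DMSO; timing: preincubation 30 min plus labeling 45 min at 25 °C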
PKD1 kinase inh – PKD1 (human) kinase inhibition; Q15139; PKD1 kinase fluorescence polarization assay; AID 797; inhibition, % (test concentration not listed); 200,000 compounds, 0.056% hits; in the data active = inhibition above about 50%
DTT redox prof – compounds producing H2O2 with reducing agent – biochemical, NIH compound library profiling, artefact control for MLSCN library redox annotation, primary screen; 200,000 compounds, 0.03% hits; DTT-dependent redox cycling H2O2, phenol red/HRP absorbance; 100% = 100 µM peroxide control, 0% = buffer; activation, % at 10 µM;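 active = activation of at least 50% relative to the plate's high and low controls in the primary single-dose screen; inactive = activation below 50%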;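 also: compound incubated with DTT at 0.8 mM final as the reducing agent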
p97 inhibitor – human p97 ATPase inhibition | inhibition, % at 8 µM | 220,000 compounds, 0.42% hits | recombinant p97 ATPase, Kinase-Glo ATP luminescence, 3 h | P55072; in the data active = inhibition above about 15%;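 also: 0% = DMSO vehicle and 100% = wells lacking enzyme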
* marks the source's active call; other numbers are inactive results; · = no result shown.

SMILES	Wee1 stabilizer	Arbovirus inh	RBBP9 inh	PKD1 kinase inh	DTT redox prof	p97 inhibitor
O=C(COc1ccccc1C(=O)N/N=C\c1ccc(O)c(O)c1)N/N=C/c1ccc(O)c(O)c1	-1	-8	-12	13	-5	19*
COC(=O)/C=C/c1sc2nc(C)cc(C)c2c1N=CN(C)C	0	45*	-1	2	-1	4
O=C(NCc1ccccc1)C1CCN(S(=O)(=O)N2CCCCCC2)CC1	9.5*	-5	-7	9	0	-3
O=C(/C=C/c1ccco1)Nc1cc(Cl)ccc1C(=O)O	-2	42*	-4	-6	-1	6
C=CCn1c(SCC(=O)Nc2cc(C)on2)nnc1C1COc2ccccc2O1 (stereo unspecified)	-3	0	-10	-3	-1	-5
CCOc1ccc(-c2ccc(SCC)nn2)cc1	9.0*	-10	-8	-5	0	0
COC(=O)CC1C(=O)NCCN1C(=S)Nc1ccc(F)cc1 (stereo unspecified)	0	·	-7	·	·	6
O=C(CSc1ncn(-c2ccccc2)n1)Nc1nc(-c2ccccc2)cs1	1	-3	-11	-5	-4	7
COc1ccc(CCNCC(O)c2ccccc2)cc1 (stereo unspecified)	-1	31*	-2	-3	0	5
Cc1cccc(Sc2nc(-c3ccccc3)ncc2C(=O)O)c1	-1	32*	-5	-4	-1	-1
Oc1cc2c(cc1O)C1c3ccc(O)c(O)c3OCC1(O)C2 (stereo unspecified)	1	2	11	-1	1	15*
Cn1c(Cn2cnc3ccccc32)nnc1SCC(=O)CC(=O)Nc1ccccc1	-1	3	-6	-12	0	-1
Cc1nc2ccccc2nc1N/N=C/c1ccc(O)cc1	-3	·	0	·	·	11
COc1ccc(S(=O)(=O)Nc2c(C)ccc3nsnc23)cc1OC	0	1	-9	8	0	0
N/C(=N\OC(=O)c1ccco1)c1ccccc1	0	1	-11	-3	0	-9
N=C1/C(=C/c2ccc(-c3cccc(C(=O)O)c3)o2)C(=O)N=C2SC=C(c3ccccc3)N12	-2	42*	-5	6	-1	13
O=C(O)CCCN1C(=O)/C(=C\c2ccco2)SC1=S	-1	11	-7	4	0	6
O=C(Nc1ccc(Cl)cn1)C1CC1	5	4	-4	5	-1	-3
O=C(O)C1C2CCC(O2)C1C(=O)NCc1ccc(Cl)cc1 (stereo unspecified)	-3	2	-7	-10	0	4
Oc1ccc(Cl)cc1-c1cc(-c2ccccc2)n[nH]1	-2	33*	-19	-6	-1	2
CCOC(=O)CN1c2ccccc2NC(=O)CC1C (stereo unspecified)	14*	6	-12	-11	-1	-8
Cc1cccc(Cc2cnc(N3C(=N)SC(C)C3=O)s2)c1 (stereo unspecified)	9.6*	-32	-2	6	0	-1
COC(=O)c1cc(C(=O)Nc2ccc(Cl)cn2)cc([N+](=O)[O-])c1	9.0*	4	-9	0	-1	1
OC(CNCC1(N2CCCCC2)CCCCC1)COc1ccc(Cl)cc1Cl (stereo unspecified)	-3	30*	-5	-3	-1	2
Cn1cccc1CC(=O)N/N=C/c1ccc(Cl)c([N+](=O)[O-])c1	-3	·	-5	·	·	3
SMILES	Wee1 stabilizer	Arbovirus inh	RBBP9 inh	PKD1 kinase inh	DTT redox prof	p97 inhibitor
CC1CCN(c2nc3ccccc3nc2C(C#N)C(=O)OC2CCCCC2)CC1 (stereo unspecified)	12*	-6	1	-4	1	5
CCOc1ccc(NC(=O)c2ccc(NC(=S)NC3CC3)cc2)cc1	-3	-3	-6	-5	-2	1
COc1cccc(CC(NC(C)=O)C(=O)NC2CCN(c3nc(C)cc(C)c3C#N)CC2)c1 (stereo unspecified)	0	5	1	6	1	1
O=C1c2[nH]nc(-c3ccccc3O)c2C(c2ccc(F)cc2)N1CC1CCCO1 (stereo unspecified)	-1	33*	1	-13	-3	-5
COc1ccc(CNC(=O)C2Cc3ccccc3CN2C(=O)c2ccco2)cc1 (stereo unspecified)	4	0	-9	105*	-2	5
CCSc1cnn(-c2ccccc2)c(=O)c1SCC	0	8	-4	-5	0	2
CCOC(=O)N1CCC(NC(=O)CCC(=O)N2CC(C)Oc3ccc(Cl)cc32)CC1 (stereo unspecified)	0	0	-6	-6	0	-6
Cc1nc(Nc2ccc(C(=O)O)cc2)sc1-c1ccccc1	5	-15	12	5	-1	7
